Entries after “also recorded” stand apart in the source; their conditions may differ. Where two headings read alike, the source gives them in different places.
Columns and labels:
hSERT [1] = target: T1, hSERT (Homo sapiens, UniProt P31645); conditions: read-out: SERT [3H]5-HT uptake inhibition IC50, ref Cozzi et al., 1999; cited from earlier work
rDAT [2] = target: T2, rDAT (Rattus norvegicus, UniProt P23977); conditions: read-out: DAT [3H]DA uptake inhibition IC50, ref Cozzi et al., 1999; cited from earlier work
rSERT = rSERT (Rattus norvegicus, UniProt P31652); assay: Drug-evoked [3H]5-HT release via rSERT in rat brain synaptosomes; assay type: biochemical; conditions: for Fold more potent than methcathinone as [3H]5-HT releasing agent: SERT release
rDAT [3] = target: T2, rDAT; assay: Drug-evoked [3H]MPP+ release via rDAT in rat striatal synaptosomes; assay type: biochemical
hNET [4] = target: T3, hNET (Homo sapiens, UniProt P23975); conditions: read-out: NET [3H]NE uptake inhibition IC50, ref Cozzi et al., 1999; cited from earlier work
rNET = rNET (Rattus norvegicus, UniProt Q63380); assay: Drug-evoked [3H]MPP+ release via rNET in rat brain synaptosomes; assay type: biochemical
[5] = tested on: extracellular 5-HT in nucleus accumbens; assay: In vivo microdialysis of nucleus accumbens, dialysate 5-HT; conditions: rat, i.v.; for Effect on extracellular 5-HT in nucleus accumbens: methcathinone 0.3 then 1.0 mg/kg, 4-TFMAP 1.0 then 3.0 mg/kg
Summary of the method: (§1)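 Male Sprague-Dawley rats (300–350 g) under pentobarbital anaesthesia (60 mg/kg i.p.) get a jugular catheter and a nucleus accumbens guide cannula (1.6 mm lateral, 1.6 mm anterior to bregma, 6.0 mm below dura). Next morning, dialysate is collected every 20 min and assayed for DA and 5-HT by HPLC-ECD. After three stable baselines, two i.v. doses in saline (1 mL/kg) are given 60 min apart, with sampling for 120 min. Data are % of mean baseline; n=6 saline, 7 per drug; two-way ANOVA with Bonferroni.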

[6] = tested on: extracellular dopamine in nucleus accumbens; assay: In vivo microdialysis of nucleus accumbens, dialysate dopamine; set-up: species or system rat; conditions: i.v.; for Effect on extracellular dopamine in nucleus accumbens: rat, methcathinone 0.3 then 1.0 mg/kg, 4-TFMAP 1.0 then 3.0 mg/kg
Summary of the method: as §1

[7] = tested on: horizontal locomotor activity; conditions: cited from earlier work; for Locomotor effects in vivo compared to methcathinone: ref Foley and Cozzi, 2003
[8] = tested on: extracellular 5-HT in nucleus accumbens; conditions: ref Baumann et al., 2012; Kehr et al. (2011); cited from earlier work
[9] = tested on: extracellular dopamine in nucleus accumbens; conditions: ref Baumann et al., 2012; Kehr et al. (2011); cited from earlier work
human SERT = conditions: read-out: KM as SERT substrate, racemic, ref Cozzi and Foley, 2003; cited from earlier work
[10] = tested on: horizontal locomotor activity; assay: Horizontal locomotor activity during microdialysis; assay type: in vivo; conditions: rat, i.v.; methcathinone 0.3 then 1.0 mg/kg, 4-TFMAP 1.0 then 3.0 mg/kg
Summary of the method: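 Horizontal activity is recorded by a photobeam ring (2.54 cm spacing) in a 43 cm cubic arena, where rats stay overnight and during microdialysis. It is binned every 20 min, from 60 min before to 120 min after two sequential i.v. injections given 60 min apart (saline vehicle, 1 mL/kg). Data are normalized to % of three pre-injection bins and compared with saline controls (n=6; drugs n=7) by two-way ANOVA with Bonferroni.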

hSERT [11] = target: T1, hSERT; assay: Inhibition of hSERT-mediated [3H]5-HT uptake into human platelets; assay type: cell-based
hDAT = hDAT (Homo sapiens, UniProt Q01959); assay: Inhibition of hDAT-mediated [3H]DA uptake into HEK293-hDAT cells; assay type: cell-based
hNET [12] = target: T3, hNET; assay: Inhibition of hNET-mediated [3H]NE uptake into C6-hNET cells; assay type: cell-based
[13] = read-out: NET [3H]MPP+ release EC50, mean ±S.E.M.
[14] = SERT [3H]5-HT release EC50, rat brain synaptosomes, mean ±S.E.M.

Chain of rSERT (P31652 whole entry): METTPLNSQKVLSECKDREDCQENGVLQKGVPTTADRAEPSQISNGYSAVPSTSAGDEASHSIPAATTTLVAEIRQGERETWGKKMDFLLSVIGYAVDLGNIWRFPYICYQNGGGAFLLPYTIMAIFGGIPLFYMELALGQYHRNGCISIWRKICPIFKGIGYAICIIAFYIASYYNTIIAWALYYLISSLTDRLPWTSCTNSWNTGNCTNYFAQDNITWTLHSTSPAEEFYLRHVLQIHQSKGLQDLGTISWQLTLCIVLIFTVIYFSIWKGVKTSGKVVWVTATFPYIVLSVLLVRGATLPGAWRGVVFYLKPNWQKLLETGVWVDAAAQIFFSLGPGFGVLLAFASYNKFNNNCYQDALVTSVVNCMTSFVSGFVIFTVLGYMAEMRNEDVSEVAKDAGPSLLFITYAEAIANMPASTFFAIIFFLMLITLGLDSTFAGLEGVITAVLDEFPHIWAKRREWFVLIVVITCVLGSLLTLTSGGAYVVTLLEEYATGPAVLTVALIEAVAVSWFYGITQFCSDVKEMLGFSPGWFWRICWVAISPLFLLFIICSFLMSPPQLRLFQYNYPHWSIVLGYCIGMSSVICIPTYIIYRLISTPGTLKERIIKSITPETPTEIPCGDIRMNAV
Chain of rNET (Q63380 1-617): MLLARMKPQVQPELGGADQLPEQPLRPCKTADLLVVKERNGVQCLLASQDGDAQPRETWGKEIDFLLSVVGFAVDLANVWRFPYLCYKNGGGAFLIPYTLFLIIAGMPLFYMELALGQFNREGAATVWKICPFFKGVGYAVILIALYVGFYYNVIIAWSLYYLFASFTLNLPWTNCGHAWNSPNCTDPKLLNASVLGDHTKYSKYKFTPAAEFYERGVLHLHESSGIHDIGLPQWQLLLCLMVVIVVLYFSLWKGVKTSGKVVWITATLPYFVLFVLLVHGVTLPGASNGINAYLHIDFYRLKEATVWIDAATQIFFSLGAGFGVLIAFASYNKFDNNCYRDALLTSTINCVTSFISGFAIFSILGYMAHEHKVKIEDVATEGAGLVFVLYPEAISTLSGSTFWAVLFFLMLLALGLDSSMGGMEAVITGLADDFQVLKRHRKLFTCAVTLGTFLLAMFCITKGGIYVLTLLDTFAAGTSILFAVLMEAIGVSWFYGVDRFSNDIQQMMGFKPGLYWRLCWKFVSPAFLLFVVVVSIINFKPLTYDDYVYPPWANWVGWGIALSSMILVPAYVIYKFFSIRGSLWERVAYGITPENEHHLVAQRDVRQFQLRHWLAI
T2 sequence (P23977 whole entry): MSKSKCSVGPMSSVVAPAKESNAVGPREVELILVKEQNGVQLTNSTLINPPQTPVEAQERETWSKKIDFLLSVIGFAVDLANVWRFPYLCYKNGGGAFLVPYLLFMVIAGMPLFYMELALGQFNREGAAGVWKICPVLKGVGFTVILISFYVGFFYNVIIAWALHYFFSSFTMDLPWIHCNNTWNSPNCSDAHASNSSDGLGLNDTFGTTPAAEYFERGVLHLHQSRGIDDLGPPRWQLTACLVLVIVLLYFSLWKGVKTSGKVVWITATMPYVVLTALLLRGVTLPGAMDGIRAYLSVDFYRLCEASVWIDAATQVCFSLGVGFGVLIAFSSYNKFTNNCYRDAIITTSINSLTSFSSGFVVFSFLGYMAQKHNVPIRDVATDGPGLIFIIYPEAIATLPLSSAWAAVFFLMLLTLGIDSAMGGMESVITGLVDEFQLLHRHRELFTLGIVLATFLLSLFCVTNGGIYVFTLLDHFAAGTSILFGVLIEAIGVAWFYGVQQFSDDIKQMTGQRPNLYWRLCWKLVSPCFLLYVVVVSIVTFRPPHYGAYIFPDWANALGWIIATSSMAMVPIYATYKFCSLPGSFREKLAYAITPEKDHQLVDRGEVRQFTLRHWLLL
T1 sequence (P31645 whole entry): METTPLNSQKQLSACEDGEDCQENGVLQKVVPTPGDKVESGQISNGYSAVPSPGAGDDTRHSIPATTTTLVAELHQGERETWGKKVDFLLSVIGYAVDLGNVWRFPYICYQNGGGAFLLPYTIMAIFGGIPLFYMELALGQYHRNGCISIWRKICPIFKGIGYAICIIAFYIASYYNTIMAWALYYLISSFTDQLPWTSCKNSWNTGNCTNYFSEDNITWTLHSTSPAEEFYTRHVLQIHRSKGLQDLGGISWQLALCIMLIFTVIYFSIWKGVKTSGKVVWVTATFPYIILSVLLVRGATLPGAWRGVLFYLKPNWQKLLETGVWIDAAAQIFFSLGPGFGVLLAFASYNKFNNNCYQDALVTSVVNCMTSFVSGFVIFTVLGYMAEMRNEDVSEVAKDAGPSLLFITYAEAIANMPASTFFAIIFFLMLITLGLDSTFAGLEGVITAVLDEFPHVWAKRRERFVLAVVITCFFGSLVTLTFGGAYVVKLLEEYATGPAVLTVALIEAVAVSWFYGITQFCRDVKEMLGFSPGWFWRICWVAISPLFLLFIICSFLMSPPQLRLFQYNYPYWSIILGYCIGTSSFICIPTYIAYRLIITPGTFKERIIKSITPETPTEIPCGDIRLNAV
Chain of hDAT (Q01959 whole entry): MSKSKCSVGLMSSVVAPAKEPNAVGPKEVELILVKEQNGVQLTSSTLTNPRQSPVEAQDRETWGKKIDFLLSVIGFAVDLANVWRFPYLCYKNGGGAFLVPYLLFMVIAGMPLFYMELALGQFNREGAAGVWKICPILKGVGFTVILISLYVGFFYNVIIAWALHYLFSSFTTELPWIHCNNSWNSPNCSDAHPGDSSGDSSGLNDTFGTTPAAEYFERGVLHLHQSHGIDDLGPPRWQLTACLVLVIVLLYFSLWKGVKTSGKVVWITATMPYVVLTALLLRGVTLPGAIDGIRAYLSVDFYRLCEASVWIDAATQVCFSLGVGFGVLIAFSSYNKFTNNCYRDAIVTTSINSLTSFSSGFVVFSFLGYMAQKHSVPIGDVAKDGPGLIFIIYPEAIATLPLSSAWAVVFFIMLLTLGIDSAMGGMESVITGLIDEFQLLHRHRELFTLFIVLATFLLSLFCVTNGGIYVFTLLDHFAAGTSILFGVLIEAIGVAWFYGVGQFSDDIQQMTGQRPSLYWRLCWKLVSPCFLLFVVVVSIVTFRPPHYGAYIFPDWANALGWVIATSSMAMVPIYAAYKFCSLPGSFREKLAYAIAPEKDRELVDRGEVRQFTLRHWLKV
T3 sequence (P23975 whole entry): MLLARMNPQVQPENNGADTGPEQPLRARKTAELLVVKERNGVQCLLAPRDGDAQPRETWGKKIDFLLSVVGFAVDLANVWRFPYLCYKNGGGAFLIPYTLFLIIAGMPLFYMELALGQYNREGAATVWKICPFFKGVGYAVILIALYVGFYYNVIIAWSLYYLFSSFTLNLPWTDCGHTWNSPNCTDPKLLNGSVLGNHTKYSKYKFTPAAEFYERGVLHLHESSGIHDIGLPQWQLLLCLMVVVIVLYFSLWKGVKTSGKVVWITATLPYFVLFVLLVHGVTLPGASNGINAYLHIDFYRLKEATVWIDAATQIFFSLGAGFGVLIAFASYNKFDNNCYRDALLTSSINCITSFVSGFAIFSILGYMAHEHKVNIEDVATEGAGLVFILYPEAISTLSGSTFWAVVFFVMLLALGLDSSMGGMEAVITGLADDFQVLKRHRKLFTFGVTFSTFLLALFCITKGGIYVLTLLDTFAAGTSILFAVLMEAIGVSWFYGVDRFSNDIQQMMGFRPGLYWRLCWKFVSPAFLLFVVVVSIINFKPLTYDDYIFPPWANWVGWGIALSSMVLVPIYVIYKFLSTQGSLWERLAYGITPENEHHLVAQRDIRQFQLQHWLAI

## CNC(C)C(=O)c1ccccc1 (centres unmarked) [Methcathinone, reference compound]
hSERT [1]
  IC50: 35000 ± 5000 nM
rDAT [2]
  IC50: 360 ± 60 nM
rSERT; read-out: SERT [3H]5-HT release EC50, rat brain synaptosomes, mean ±S.E.M.
  EC50: 4000 ± 1000 nM
rDAT [3]; read-out: DAT [3H]MPP+ release EC50, rat striatal synaptosomes, mean ±S.E.M.
  EC50: 20 ± 1 nM
hNET [4]
  IC50: 500 ± 100 nM
rNET; [13]
  EC50: 20 ± 3 nM
[5]
  Effect on extracellular 5-HT in nucleus accumbens: large dose-dependent increases
[6]; rat nucleus accumbens
  Potency as dopamine releasing agent relative to 5-HT releaser in vivo: about twice as potent
[6]
  Effect on extracellular dopamine in nucleus accumbens: large dose-dependent increases

## CNC(C)C(=O)c1ccc(C)cc1 (centres unmarked) [mephedrone, 4-methylmethcathinone]
[7]; 1 and 3 mg/kg, ref Baumann et al., 2012, Kehr et al. (2011)
  Effect on locomotor activity: dose-related locomotor stimulation
[8]
  Effect on 5-HT release in nucleus accumbens: stimulated both 5-HT and DA release
[9]
  Effect on DA release in nucleus accumbens: stimulated both 5-HT and DA release

## [^3H]methcathinone
Human SERT
  Km: 0.244 µM

## CNC(C)C(=O)c1ccc(C(F)(F)F)cc1 (centres unmarked) [4-TFMAP, 2-(methylamino)-1-(4-trifluoromethylphenyl)propan-1-one]
[10]
  Effect on horizontal locomotor activity: no effect; also recorded: nor did it stimulate locomotor activity
hSERT [11]
  IC50: 4500 ± 600 nM
rSERT; EC50 for [3H]5-HT release at rSERT, rat brain synaptosomes
  EC50: 186 nM
rSERT; [14]
  EC50: 190 ± 30 nM
rSERT
  Fold more potent than methcathinone as [3H]5-HT releasing agent: 10 fold
hDAT
  IC50: 200000 ± 50000 nM
rDAT [3]
  EC50: 2700 ± 300 nM
rNET; read-out: EC50 for [3H]MPP+ release at rNET
  EC50: 867 nM
rNET; [13]
  EC50: 900 ± 300 nM
[5]; nucleus accumbens
  Potency on dialysate 5-HT relative to methcathinone: approximately 1/3
[5]
  Effect on extracellular 5-HT in nucleus accumbens: increased extracellular 5-HT; also recorded: dose-related increase in 5-HT efflux
hNET [12]
  IC50: 3000 ± 900 nM
[6]
  Effect on extracellular dopamine in nucleus accumbens: no effect; also recorded: did not stimulate dopamine release

## CNC(C)C(=O)c1ccccc1C(F)(F)F (centres unmarked) [2-TFMAP, 2-(methylamino)-1-(2-tri-fluoromethylphenyl)propan-1-one]
hSERT [11]
  IC50: 239000 ± 13000 nM
rSERT; [14]
  EC50: 8400 ± 800 nM
hDAT
  IC50: 689000 ± 160000 nM
rDAT [3]
  EC50: 8000 ± 900 nM
rNET; [13]
  EC50: 2200 ± 300 nM
hNET [12]
  IC50: 10000 ± 3000 nM

## CNC(C)C(=O)c1cccc(C(F)(F)F)c1 (centres unmarked) [3-TFMAP, 2-(methylamino)-1-(3-trifluoromethylphenyl)propan-1-one]
hSERT [11]
  IC50: 11300 ± 400 nM
rSERT; [14]
  EC50: 380 ± 60 nM
rSERT
  Fold more potent than methcathinone as [3H]5-HT releasing agent: 10 fold
hDAT
  IC50: 136000 ± 8000 nM
rDAT [3]
  EC50: 610 ± 90 nM
rNET; [13]
  EC50: 2700 ± 800 nM
hNET [12]
  IC50: 3000 ± 800 nM

## CNC(C)C(=O)c1ccc(Br)cc1 (centres unmarked) [4-bromomethcathinone]
[7]
  Locomotor effects in vivo compared to methcathinone: fewer locomotor effects

## CNC(C)C(=O)c1cccc(Br)c1 (centres unmarked) [3-bromomethcathinone]
[7]
  Locomotor effects in vivo compared to methcathinone: fewer locomotor effects

Reference: publication PMC3656655 (European journal of pharmacology, 2012)
